According to ChEMBL document CHEMBL3785009, “Oxadiazole-Based Cell Permeable Macrocyclic Transition State Inhibitors of Norovirus 3CL Protease” (J Med Chem, 2016):

Key:
[1] = Inhibition of Norovirus 3C-like protease using Edans-DFHLQGP-Dabcyl fluorogenic substrate after 30 mins as substrate by FRET assay
Summary of the method: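 FRET assay with the fluorogenic substrate derived from NV polyprotein cleavage sites. Compounds tested up to 100 μM. IC50 from at least two independent experiments.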

[2] = system: Norovirus; experiment: Antiviral activity against Norovirus infected in human HG23 cells assessed as reduction in RNA levels after 48 hrs by RT-PCR; assay type: functional, cell-based; details: for EC50 / EC90: HG23, 48 h
Summary of the method: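 HG23 cells are Huh-7 cells carrying the NV replicon. Cells were seeded 1 day before treatment with compound (1.0–100 μM) for 48 h. Total RNA was extracted and norovirus and β-actin RNA measured by qRT-PCR. EC50/EC90 derived from % RNA reduction versus mock after β-actin normalization. At least two independent experiments; mean and standard deviation reported.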

[3] = Cytotoxicity against human HG23 cells by CytoTox96 nonradioactive cytotoxicity assay; assay type: functional
Summary of the method: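 HG23 cells (Huh-7 cells harbouring NV replicon) exposed to compound in serial dilution up to 100 µM; cytotoxicity read with a nonradioactive cytotoxicity kit; CC50 taken as concentration giving 50% cytotoxicity; at least two independent experiments.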

[4] = Antiviral activity against Murine norovirus1 infected in […] cells assessed as inhibition of virus induced cytopathic effect after 48 hrs by CytoTox96 nonradioactive cytotoxicity assay; details: Murine norovirus 1, 48 h

SMILES	IC50 [1]	EC50 [2]	EC90 [2]	CC50 [3]	EC50 [4]	Activity [2]
CC(C)(C)OC(=O)N[C@H]1CCC2=NN=C(CCCNC(=O)CC[C@@H](C=O)NC(=O)[C@H](CC3CCCCC3)NC1=O)O2	45.1 µM	9.4 µM	73.3 µM	> 100 µM	> 100 µM	–
CC(C)(C)OC(=O)N[C@H]1CCC2=NN=C(CCNC(=O)CC[C@@H](C=O)NC(=O)[C@H](CC3CCCCC3)NC1=O)O2	14.5 µM	5.1 µM	38.2 µM	> 100 µM	19.9 µM	–
CC(C)(C)OC(=O)N[C@H]1CCC2=NN=C(CCCCNC(=O)CC[C@@H](C=O)NC(=O)[C@H](CC3CCCCC3)NC1=O)O2	18.5 µM	6.5 µM	18.2 µM	> 100 µM	10.9 µM	Dose-dependent effect
CC(C)C[C@@H]1NC(=O)[C@@H](NC(=O)OC(C)(C)C)CC2=NN=C(CNC(=O)CC[C@@H](C=O)NC1=O)O2	> 100 µM	19.4 µM	> 100 µM	> 100 µM	> 100 µM	–
CC(C)(C)OC(=O)N[C@H]1CCC2=NN=C(CCCCCNC(=O)CC[C@@H](C=O)NC(=O)[C@H](CC3CCCCC3)NC1=O)O2	8.6 µM	51.2 µM	> 100 µM	> 100 µM	> 100 µM	–
CC(C)C[C@@H]1NC(=O)[C@@H](NC(=O)OC(C)(C)C)CCC2=NN=C(CCCNC(=O)CC[C@@H](C=O)NC1=O)O2	21.3 µM	5.9 µM	30.5 µM	> 100 µM	11.1 µM	–
CC(C)C[C@@H]1NC(=O)[C@@H](NC(=O)OC(C)(C)C)CCC2=NN=C(CNC(=O)CC[C@@H](C=O)NC1=O)O2	34.3 µM	18.1 µM	72.7 µM	> 100 µM	> 100 µM	–
CC(C)C[C@@H]1NC(=O)[C@@H](NC(=O)OC(C)(C)C)CCC2=NN=C(CCNC(=O)CC[C@@H](C=O)NC1=O)O2	15.3 µM	2.5 µM	23.4 µM	> 100 µM	9.8 µM	–
